# Screening data: PubChem, Johns Hopkins Ion Channel Center
# TRPC4 act – opens the mouse TRPC4 cation channel. Q9QUQ5. HEK293 TRPC4beta/mu-opioid, Fluo4 calcium fluorescence; stronger effect = higher value. 0.49% of 310,000 active. B-score at 10 µM;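 active = B-score above 5 SD of library B-scores, and initial fluorescence ratio not above library mean plus 5 SD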;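 also: positive B-score marks a calcium rise read as TRPC4 activation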
#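 Assay system: HEK293 stable line with TRPC4beta plus mu-opioid receptor; schedule: 45 min room-temperature Fluo4 loading, 110 s read; technique: kinetic Fluo4 calcium fluorescence; evaluation: integrated baseline-normalised fluorescence ratio, converted to per-well B score; controls: buffer (low) and maximal DAMGO (high)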
# TRPC4 potent – allosterically enhances the mouse TRPC4 cation channel; Q9QUQ5; HEK293 TRPC4beta/mu-opioid, DAMGO EC20, Fluo-4 Ca2+ flux; stronger effect = higher value; B-score at 10 µM; 0.42% of 310,000 active;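 active = B-score of calcium response area above 5 SD of library B-scores, with initial fluorescence ratio within 5 SD of library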
# TRPC6 activator – mouse TRPC6 channel activation; Q61143; HEK293-TRPC6 membrane potential dye fluorescence; stronger effect = higher value; B-score at 10 µM; 0.13% of 310,000 active;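 active = B-score of the integrated fluorescence ratio above library mean plus 3 SD, and starting fluorescence ratio within library mean plus 5 SD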;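 also: higher score means more depolarization so channel activation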
# TRPC4 block – blocks the mouse TRPC4 cation channel | HEK293 TRPC4beta/mu-opioid, DAMGO-evoked Fluo4 calcium flux; stronger effect = lower value | 0.39% of 300,000 active | B-score at 10 µM;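 active = B-score over 3 SD under the library average, no early fluorescence shift, positive overall ratio signal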
#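 Test system – stable TRPC4beta/mu-opioid receptor HEK293 cells · Probe or stimulus – DAMGO, a submaximal dose followed by a maximal one · Dosing – one concentration per compound · Signal – Fluo4 calcium fluorescence by kinetic imaging, 5 s 1 Hz baseline · Evaluation – per-well B score of integrated baseline-normalized Fluo4 ratio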
# TRPC6 inh – blocks the mouse TRPC6 cation channel | Q61143 | HEK293-TRPC6, membrane potential dye, ACh-evoked depolarization; stronger effect = lower value | B-score at 10 µM | 1.1% of 310,000 active | AID 2553;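 active = B-score under library mean minus 3 SD, initial fluorescence not abnormally high, positive integrated signal ratio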;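 also: B-score derived from integrated fluorescence ratio over the kinetic read; more negative B-score means stronger inhibition of depolarization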
# TRPC4 sel inh 2 – second selectivity test of TRPC6 inhibitors: effect on mouse TRPC4; shares compounds with TRPC6 inh; HEK293 TRPC4/MOR, membrane potential dye fluorescence; channel activated by saturating DAMGO dose; 42% of 920 active; AID 2776; inhibition, % at 10 µM;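 active = compounds whose fluorescence signal differed from control wells by over 3 SD, either direction, in both duplicate plates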
# TRPC4 spec – selectivity of TRPC6 inhibitors: effect on mouse TRPC4; 61% of 920 active; HEK293 TRPC4/mu-opioid, membrane potential fluorescence; shares compounds with TRPC6 inh; activity change, negative = inhibition, % at 10 µM;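 active = rise or fall in signal beyond 3 SD of buffer-only wells in both replicate plates, either sign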;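 also: integrated kinetic ratio of fluorescence range over baseline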
# HEK293 MPD ctr 2-1 – second check of TRPC6 inhibitor effects in parental HEK293 cells. shares compounds with TRPC6 inh. AID 2779. signal change vs control, % at 10 µM. 31% of 920 active. parental HEK293 membrane potential dye fluorescence; maximal acetylcholine challenge after compound addition;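 active = membrane potential signal moving either way by over 3 SD of the maximum-effect control, in both duplicate plates, meaning non-specific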
# HEK293 MPD ctr-1 – counter-screen for TRPC6 inhibitors: effect in parental HEK293 cells; shares compounds with TRPC6 inh; parental HEK293 membrane potential dye fluorescence; membrane potential signal change, % at 10 µM; 60% of 920 active; AID 2780;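 active = membrane potential signal shifting up or down by more than 3 SD of buffer-only wells, on both duplicate plates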
# HEK293 MPD ctr-2 – counter-screen for TRPC6 modulators: effect in parental HEK293 cells; membrane potential signal change, % at 10 µM; shares compounds with TRPC6 inh; membrane potential dye fluorescence; 51% of 2,400 active;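 active = membrane potential signal moves up or down beyond 5 SD from buffer-only wells, on both duplicate plates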
# HEK293 MPD ctr 2-2 – parental HEK293 nonspecific activity of TRPC6 modulators, second screen; inhibition, % at 10 µM; shares compounds with TRPC6 inh; 14% of 2,400 active; membrane potential dye fluorescence; after compound, maximal acetylcholine stimulation;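 active = membrane potential signal drops by more than 5 SD from the mean control signal, in both duplicate plates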
# TRPC4 ctr mod – selectivity of TRPC6 modulators against mouse TRPC4; percent change from control (negative = decrease, positive = increase), % at 10 µM; 69% of 2,400 active; HEK293 TRPC4/mu-opioid, membrane potential fluorescence; shares compounds with TRPC6 inh; AID 488927;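 active = membrane potential signal moved up or down beyond 5 SD of buffer control wells, in both duplicate plates, actives on both sides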
# TRPC4 ctr inh 2 – second check of whether TRPC6 modulators also affect mouse TRPC4; shares compounds with TRPC6 inh; inhibition, % at 10 µM; 55% of 2,400 active; HEK293 TRPC4/mu-opioid, membrane potential dye fluorescence; stimulated with maximal-effect DAMGO;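 active = drop in membrane potential signal beyond 5 SD of the control wells in both duplicate plates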;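 also: TRPC4 counter screen for TRPC6 hits run under conditions tuned for TRPC6 not TRPC4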
# TRPC6 block conf – confirmation of mouse TRPC6 inhibitors; shares compounds with TRPC6 inh; HEK293-TRPC6, membrane potential dye, ACh-evoked depolarization; inhibition, % at 10 µM; 43% of 3,300 active; AID 488960;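 active = fluorescence ratio falls more than 5 SD below the full-stimulation control mean, in both duplicate runs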;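 also: integrated fluorescence ratio of peak minus minimum over baseline after agonist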
# TRPC6 act confirm – mouse TRPC6 activator confirmation. shares compounds with TRPC6 inh. HEK293-TRPC6 membrane potential dye fluorescence, FDSS. activation, % at 10 µM. 11% of 2,800 active. AID 488961;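 active = ratio signal rise beyond 5 SD above unstimulated control wells' mean, seen in both duplicate runs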
# A number is an active result; – = inactive; · = no result given. In the library only some 2.3% were active in any assay of this set; here they are far more common.
SMILES,TRPC4 act,TRPC4 potent,TRPC6 activator,TRPC4 block,TRPC6 inh,HEK293 MPD ctr-2,HEK293 MPD ctr 2-2,TRPC4 ctr mod,TRPC4 ctr inh 2,TRPC6 block conf,TRPC6 act confirm,others
COC(=O)c1ccc(NC2(C#N)C(=O)Nc3ccccc32)cc1 (stereo not given),–,–,–,–,-8.5,·,·,·,·,88%,·,TRPC4 sel inh 2=–;TRPC4 spec=–;HEK293 MPD ctr 2-1=–;HEK293 MPD ctr-1=–
CNCc1c(OCc2ccccc2)ccc2ccccc12,–,–,–,-6,-7,·,·,·,·,–,·,TRPC4 sel inh 2=44%;TRPC4 spec=29%;HEK293 MPD ctr 2-1=–;HEK293 MPD ctr-1=12%
Cc1ccc(C)c2c(N)c3c(nc12)CCCCC3 (tested in a mixture with another compound),–,–,–,-7,-5.8,-118%,–,-22%,–,–,–,
Cc1cc(NCCN2CCOCC2)c2ccc3ccccc3c2n1,–,–,–,–,-6.5,-94%,65%,-26%,70%,57%,–,
CSCCC(NS(=O)(=O)c1ccc(C)cc1)C(=O)NC1CCCCCC1 (stereo not given),–,–,–,–,–,·,·,·,·,·,·,
Cc1ccc(-c2c(C#N)c(N)n(-c3ccccc3)c(=O)c2C#N)cc1,–,–,–,–,–,·,·,·,·,·,·,
CN1CCCc2cc(C=O)ccc21,–,–,–,–,-7.9,·,·,·,·,–,–,TRPC4 sel inh 2=–;TRPC4 spec=-8.7%;HEK293 MPD ctr 2-1=–;HEK293 MPD ctr-1=–
Clc1ccc(C2NCCc3sccc32)cc1 (stereo not given),–,–,–,–,-5.9,–,–,15%,71%,–,–,
COC(=O)C1=C(C)Nc2c(c(=O)n(C)c(=O)n2C)C1c1ccncc1 (stereo not given),–,–,–,–,–,·,·,·,·,·,·,
O=C(C1CCCN(S(=O)(=O)c2cccc3cccnc23)C1)N1CCN(c2ccc(F)cc2)CC1 (stereo not given),–,–,–,–,–,·,·,·,·,·,·,
COc1cccc(C(=O)NCCS(=O)(=O)N(C)Cc2ccccc2)c1,–,–,–,–,–,·,·,·,·,·,·,
CN(C)CCSc1nc(N)c2c3c(sc2n1)CN(C)CC3,–,–,–,–,-8.6,-210%,–,-39%,46%,55%,–,
Cn1nc(C(=O)Nc2nc(-c3ccc(F)cc3)cs2)ccc1=O,–,–,–,–,–,·,·,·,·,·,·,
Cc1cc(-c2nc(C)c(-c3nnc(SCC(=O)Nc4ccc(Cl)cc4)n3C)s2)no1,–,–,–,–,–,·,·,·,·,·,·,
CC(C)c1ccc(N2C(=NC(=O)C3CCCO3)SC3CS(=O)(=O)CC32)cc1 (stereo not given),–,–,–,–,–,·,·,·,·,·,·,
Cc1ccc(S(=O)(=O)N2CCN(C(=O)CC(C)n3nc(C)c(Cl)c3C)CC2)cc1 (stereo not given),–,–,–,–,–,·,·,·,·,·,·,
